In the library only some 0.77% were active in any assay of this set; here they are far more common.
mIAP activ – mouse IAP activation | muIAP, CDP-Star luminescence, 30 min; hits give high values; 1 = vehicle-only enzyme signal, 0 = enzyme-free wells | activation factor at 10 µM | actives 0.24% (n = 330,000) | AID 2805;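 active = activation factor of at least 2 at 20 µM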
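Assay system: mouse IAP enzyme; reagent: chemiluminescent substrate CDP-Star; dosing: test compounds delivered from DMSO solution; schedule: 30 min at room temperature; measured by: luminescence from enzymatic CDP-Star hydrolysis; controls: DMSO-only wells and no-enzyme negative control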
hIAP inh – blocks human intestinal alkaline phosphatase; P09923; purified IAP, CDP-Star luminescence, 30 min; inhibition, % at 10 µM; actives 0.12% (n = 330,000); AID 2544;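 active = inhibition reaching a set limit with compound at 10 µM in the primary screen, cut at about 35% in these data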;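 note: plate controls were DMSO wells with enzyme for no effect and no-enzyme buffer wells for full effect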
Target sequence (P09923 whole entry, looked up): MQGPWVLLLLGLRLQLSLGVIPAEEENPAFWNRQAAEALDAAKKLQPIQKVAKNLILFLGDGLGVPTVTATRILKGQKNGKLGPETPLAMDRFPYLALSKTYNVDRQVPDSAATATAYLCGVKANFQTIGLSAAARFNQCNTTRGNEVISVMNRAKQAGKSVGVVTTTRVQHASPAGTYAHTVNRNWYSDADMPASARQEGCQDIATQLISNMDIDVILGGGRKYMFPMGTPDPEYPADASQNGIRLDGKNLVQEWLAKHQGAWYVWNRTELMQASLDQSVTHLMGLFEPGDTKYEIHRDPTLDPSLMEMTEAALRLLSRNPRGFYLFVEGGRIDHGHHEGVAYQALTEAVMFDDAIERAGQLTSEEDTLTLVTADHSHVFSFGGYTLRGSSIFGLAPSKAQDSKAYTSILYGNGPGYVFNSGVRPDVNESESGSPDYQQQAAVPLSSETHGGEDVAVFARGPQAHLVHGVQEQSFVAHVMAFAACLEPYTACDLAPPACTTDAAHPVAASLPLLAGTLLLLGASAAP
bIAP inh – intestinal alkaline phosphatase (bovine) inhibition. purified bovine IAP, CDP-star luminescence, 30 min. inhibition, % at 20 µM. 190,000 tested, under 10 active. AID 1019;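 active = over 50% inhibition of intestinal alkaline phosphatase at 20 µM in the single-dose screen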
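test system = bovine IAP enzyme | medium = DEA buffer 100 mM, pH 9.8, with MgCl2 1.0 mM, ZnCl2 0.02 mM | detection = luminescence | dosing = single compound dose of 20 µM, 2% DMSO final | incubation = 30 min reaction at room temperature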
mIAP block – blocks mouse intestinal alkaline phosphatase. actives 0.2% (n = 330,000). purified mouse IAP, CDP-Star luminescence, 30 min. AID 2806. inhibition, % at 10 µM;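 active = inhibition of at least 40% at 10 µM in the primary screen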;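 note: plate controls were DMSO with enzyme for no effect and no enzyme wells for full effect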
bIAP activator – increases bovine intestinal alkaline phosphatase activity; purified bovine IAP, CDP-star luminescence, 30 min; hits give high values; fold of DMSO-control signal, blank-subtracted; activation factor at 20 µM; actives 0.17% (n = 200,000);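 active = activation factor of 2 or more at 20 µM, a signal rise over negative controls twice the positive control's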
hIAP act – human IAP activation; activation factor at 10 µM; AID 2524; P09923; purified human IAP, CDP-Star luminescence, 30 min; hits give high values; 1 = vehicle-only enzyme, 0 = enzyme-free background; actives 0.16% (n = 330,000);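 active = activation factor of the enzyme at least 2-fold when tested at 20 µM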
mIAP inh confirm – mouse IAP inhibition confirmation; inhibition, % at 10 µM; shares compounds with mIAP block; AID 434971; actives 4.7% (n = 11,000); purified mouse IAP, CDP-Star luminescence, 30 min;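 active = inhibition of at least 40% at 10 µM in either of the two replicates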;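 note: plate controls were DMSO wells with enzyme for no effect and buffer wells lacking enzyme for full effect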
* = called active by the depositor; i = inactive; · = not tested or not shown.

SMILES	mIAP activ	hIAP inh	bIAP inh	mIAP block	bIAP activator	hIAP act	mIAP inh confirm
Cc1cc(=O)n2[nH]c(-c3ccsc3-n3c(C)ccc3C)cc2n1	0.502	13.0	·	49.8*	·	0.87	58.9*
CCOC(=O)c1ccc(NC(=O)c2cccc(S(=O)(=O)N3CCN(C(C)=O)CC3)c2)cc1	1.02	9.9	·	-1.6	·	0.901	·
COCCN=c1scc(-c2ccco2)n1/N=C/c1ccc(O)c(O)c1O	0.457	-21.4	4.2	54.3*	1	1.21	52.9*
Nc1c(C(=O)N/N=C/c2cccnc2)oc2nc(-c3ccccc3)cc(-c3ccco3)c12	0.928	-0.6	·	7.2	·	1.01	·
COc1cccc(NC(=O)NC2CCCCCCC2)c1	2.05*	-13.5	·	-105.3	·	1.14	-167.0
COc1ccc(CN2CCN(C(=O)Cn3c(=O)oc4cc(Cl)ccc43)CC2)c(OC)c1OC	0.931	6.5	·	6.9	·	0.935	·
Cc1ccc(NC(=S)NC2CCSc3ccccc32)cc1C (configuration not stated)	4.75*	-34.7	·	-374.7	·	1.35	-171.5
Cc1no[n+]([O-])c1COc1ccc(/C=N/n2nnnc2N)cc1	0.886	-4.0	11.7	11.4	0.9	1.04	·
COC(=O)C(=CC(=CN(C)C)C=C(C(=O)OC)C(=O)OC)C(=O)OC	0.933	3.3	·	6.7	·	0.966	·
OC[C@@H]1[C@@H](c2ccccc2)C(c2ccccc2)=NN1c1ccccc1	2.27*	·	·	-126.9	·	·	-115.2
C#CCOCCOCCOCCNc1nc(N2CCN(C(=O)CCCCCCCCCCNC(=O)Cn3cc(CCCCCN)nn3)CC2)nc(N2CCN(C(=O)CCCCCCCCCCNC(=O)[C@@H](CCC(=O)O)n3cc(CCCCCN)nn3)CC2)n1	1.42	3.3	·	-42.4	·	0.967	·
COc1ccc2nc(NC(=O)CSCC(=O)Nc3cc(C)on3)sc2c1	0.993	2.5	·	0.7	·	0.975	·
C#CCOCCOCCOCCNc1nc(N2CCN(C(=O)CCCCCCCCCCNC(=O)Cn3cc(CCCCCN)nn3)CC2)nc(N2CCN(C(=O)CCCCCCCCCCNC(=O)[C@H]([C@@H](C)CC)n3cc(CCCCN=C(N)N)nn3)CC2)n1	9.74*	-19.1	·	i	·	1.19	i
CCCCNC(=O)C(C1CCCCC1)N(CCN(C)C)C(=O)CCCN1C(=O)NC(c2ccc(-c3ccccc3)cc2)C(C(=O)OCc2ccccc2)=C1C (configuration not stated)	2.67*	·	·	-167.5	·	·	-148.5
Cc1cc(Cn2nc(-c3ccccc3)cc2C(=O)NCc2cccc(C(F)(F)F)c2)on1	3.29*	5.4	·	-228.5	·	0.946	-124.8
Cc1ccc(NC(=O)NCC2CCN(Cc3cc(C)ccc3Cl)CC2)c(C)c1	4.91*	-49.0	-9.1	-390.6	1.1	1.49	-86.8
Cc1ccc(/C=N/NC(=O)c2ccc(-n3cnnn3)cc2)cc1	1.01	15.6	·	-1.3	·	0.844	·
Cc1cc(=O)[nH]c(N/N=C/c2ccc(O)c(O)c2)n1	0.566	-26.4	·	43.4*	·	1.26	45.2*
C[C@@H]1CN([C@@H](C)CO)C(=O)c2cccc(NC(=O)Nc3ccc(F)cc3)c2O[C@@H]1CN(C)Cc1ccc(Oc2ccccc2)cc1	4.33*	14.7	·	-333.2	·	0.853	-116.6
O=C(Nc1ccc(Br)cc1)NC1CCCCCCC1	4.99*	-5.7	·	-399.2	·	1.06	-174.1
C#CCOCCOCCOCCNc1nc(N2CCN(C(=O)CCCCCCCCCCNC(=O)[C@H]([C@@H](C)CC)n3cc(CCCCCN)nn3)CC2)nc(N2CCN(C(=O)CCCCCCCCCCNC(=O)[C@H]([C@@H](C)CC)n3cc(CCCCN=C(N)N)nn3)CC2)n1	17.6*	-16.3	·	i	·	1.16	i
COc1ccc(Cl)cc1NC(=S)NCCC(c1ccccc1)c1ccccc1	3.98*	-22.3	10.2	-297.9	0.9	1.22	-107.2
O=C(NCc1ccc2c(c1)OCO2)Nc1cccc(Cl)c1	1.92	-10.5	·	-91.8	·	1.1	·
FC(F)Sc1ccc(NC(=S)NC2CCC(NC(=S)Nc3ccc(SC(F)F)cc3)CC2)cc1 (configuration not stated)	2.45*	-6.5	36.0	-145.1	0.6	1.06	-135.1
Cc1cc(/C=C2\SC(=S)NC2=O)c(C)n1-c1ccccc1	0.566	13.5	·	43.4*	·	0.865	48.3*
O=C(NC(=S)N1CCCC1)c1ccccc1F	0.922	8.4	·	7.8	·	0.916	·
Cc1nc2ccccc2c(C)c1CC(=O)OC(C)C(=O)NC1(C#N)CCCCC1 (configuration not stated)	0.992	-2.3	·	0.8	·	1.02	·
